In ChEMBL document CHEMBL1125647, “Synthesis and siderophore and antibacterial activity of N5-acetyl-N5-hydroxy-L-ornithine-derived siderophore-beta-lactam conjugates: iron-transport-mediated drug delivery” (1991):
Values after ≈ are worked out from the molar mass of the structure shown.

Key:
Assay type in all cases: functional
Salmonella [1] = assay: Minimum inhibitory concentration was measured against salmonella 1135
Procedure, shortened: (§1)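 Standard agar dilution method; MICs determined externally by an industrial partner rather than in the authors' lab.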

Escherichia coli [2] = assay: cell growth was measured against Escherichia coli AN193 using liquid growth assay at 8 hr
Procedure, shortened: (§2)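 Overnight cultures diluted 1:500 into Luria broth containing EDDA 10 μg/mL, with or without test compound at 100 μg/mL. Turbidity read as absorbance at 650 nm (table heading) at 0, 2 and 8 h. SA240 is an iucD:Tn5 siderophore-deficient derivative of SA100. RW193 is E. coli K12 entA, fhuA-positive. AN193 is entA, fhuA-negative, lacking the ferrichrome receptor.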

Escherichia coli [3] = assay: cell growth was measured against Escherichia coli RW193 using liquid growth assay at 0h; procedure, shortened: as §2
Shigella flexneri [4] = assay: cell growth was measured against Shigella flexneri SA240 using liquid growth assay at 0h; procedure, shortened: as §2
Shigella flexneri [5] = assay: cell growth was measured against Shigella flexneri SA240 using liquid growth assay at 2 hr; procedure, shortened: as §2
Salmonella [6] = assay: Minimum inhibitory concentration was measured against salmonella X514; procedure, shortened: as §1
Escherichia coli [7] = assay: Minimum inhibitory concentration was measured against Escherichia coli EC14; procedure, shortened: as §1
Escherichia coli [8] = assay: cell growth was measured against Escherichia coli RW193 using liquid growth assay at 2 hr; procedure, shortened: as §2
Escherichia coli [9] = assay: cell growth was measured against Escherichia coli AN193 using liquid growth assay at 0h; procedure, shortened: as §2
Escherichia coli [10] = assay: cell growth was measured against Escherichia coli RW193 using liquid growth assay at 8 hr; procedure, shortened: as §2
Pseudomonas = assay: Minimum inhibitory concentration was measured against Pseudomonas X528; procedure, shortened: as §1
Escherichia coli [11] = assay: cell growth was measured against Escherichia coli AN193 using liquid growth assay at 2 hr; procedure, shortened: as §2
Shigella flexneri [12] = assay: cell growth was measured against Shigella flexneri SA240 using liquid growth assay at 8 hr; procedure, shortened: as §2
Streptococcus pneumoniae = assay: Minimum inhibitory concentration was measured against streptococcus pneumonia PARK; procedure, shortened: as §1
[13] = tested on: Staphylococcus epidermidis; assay: Minimum inhibitory concentration was measured against staphylococcus epidermidis 222; procedure, shortened: as §1
Shigella flexneri [14] = assay: The relative ability of compound to promote the growth of Shigella flexneri SA 100, a strain lacking the ability to synthesize siderophores was measured as zone stimulation at concentration of 10 mM
Procedure, shortened: (§3)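 S. flexneri SA100 grown overnight in Luria broth, seeded at 10^8/mL into Luria agar with EDDA (250 μg/mL). Compounds made as 10 mM aqueous stocks, diluted in water to 10, 1 or 0.1 mM. 10 μL applied on sterile paper disks. Incubated 37 °C, 18 h; diameters of growth-stimulation zones measured in mm.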

Shigella flexneri [15] = assay: The relative ability of compound to promote the growth of Shigella flexneri SA 100, a strain lacking the ability to synthesize siderophores was measured as zone stimulation at concentration of 0.1 mM; procedure, shortened: as §3
Shigella flexneri [16] = assay: The relative ability of compound to promote the growth of Shigella flexneri SA 100, a strain lacking the ability to synthesize siderophores was measured as zone stimulation at concentration of 1 mM; procedure, shortened: as §3

MIC (Salmonella [1]) [µg/mL] | MIC (Salmonella [6]) [µg/mL] | MIC (Escherichia coli [7]) [µg/mL] | MIC (Pseudomonas) [µg/mL] | MIC (Streptococcus pneumoniae) [µg/mL] | MIC [13] [µg/mL] | Compound | Cell growth (Escherichia coli [2]) | Cell growth (Escherichia coli [3]) | Cell growth (Shigella flexneri [4]) | Cell growth (Shigella flexneri [5]) | Cell growth (Escherichia coli [8]) | Cell growth (Escherichia coli [9]) | Cell growth (Escherichia coli [10]) | Cell growth (Escherichia coli [11]) | Cell growth (Shigella flexneri [12]) | Zone of stimulation (Shigella flexneri [14]) [mm] | Zone of stimulation (Shigella flexneri [15]) [mm] | Zone of stimulation (Shigella flexneri [16]) [mm]
> 64 | 0.06 (≈ 0.068 µM) | > 32 | > 128 | > 64 | > 128 | CC(=O)N(O)CCC[C@H](NC(=O)[C@H](CCCN(O)C(C)=O)NC(=O)[C@@H](N)CCCN(O)C(C)=O)C(=O)N[C@@H](C(=O)NC1C(=O)N2C(C(=O)O)=C(Cl)CC[C@H]12)c1ccc(O)cc1 (some centres undefined) | 0.691 | 0.001 | 0.001 | 0.107 | 0.347 | 0.001 | 1.59 | 0.019 | 0.974 | – | – | –
> 128 | 0.125 (≈ 0.144 µM) | > 64 | > 128 | > 64 | > 128 | CC(=O)N(O)CCC[C@H](NC(=O)[C@H](CCCN(O)C(C)=O)NC(=O)[C@@H](N)CCCN(O)C(C)=O)C(=O)N[C@@H](C(=O)NC1C(=O)N2C(C(=O)O)=C(Cl)CC[C@H]12)c1ccccc1 (some centres undefined) | – | – | – | – | – | – | – | – | – | – | – | –
1 | 0.25 | 1 | > 128 | 0.5 | 2 | N[C@@H](C(=O)N[C@@H]1C(=O)N2C(C(=O)O)=C(Cl)CS[C@H]12)c1ccccc1.O [CEFACLOR] | – | – | – | – | – | – | – | – | – | – | – | –
0.5 (≈ 1.43 µM) | 0.25 (≈ 0.715 µM) | 0.5 (≈ 1.43 µM) | > 128 | 1 (≈ 2.86 µM) | 2 (≈ 5.72 µM) | N[C@@H](C(=O)N[C@@H]1C(=O)N2C(C(=O)O)=C(Cl)CC[C@H]12)c1ccccc1 [LORACARBEF ANHYDROUS] | – | – | – | – | – | – | – | – | – | – | – | –

The remaining lines, values behind:

Compound | MIC (Salmonella [1]) [µg/mL] | MIC (Salmonella [6]) [µg/mL] | MIC (Escherichia coli [7]) [µg/mL] | MIC (Pseudomonas) [µg/mL] | MIC (Streptococcus pneumoniae) [µg/mL] | MIC [13] [µg/mL] | Cell growth (Escherichia coli [2]) | Cell growth (Escherichia coli [3]) | Cell growth (Shigella flexneri [4]) | Cell growth (Shigella flexneri [5]) | Cell growth (Escherichia coli [8]) | Cell growth (Escherichia coli [9]) | Cell growth (Escherichia coli [10]) | Cell growth (Escherichia coli [11]) | Cell growth (Shigella flexneri [12]) | Zone of stimulation (Shigella flexneri [14]) [mm] | Zone of stimulation (Shigella flexneri [15]) [mm] | Zone of stimulation (Shigella flexneri [16]) [mm]
CC(=O)N(O)CCC[C@H](NC(=O)[C@H](CCCN(O)C(C)=O)NC(=O)[C@@H](N)CCCN(O)C(C)=O)C(=O)N[C@@H](C(=O)NC1C(=O)N(OCC(=O)O)[C@H]1C)c1ccc(O)cc1 (some centres undefined) | – | – | – | – | – | – | – | – | – | – | – | – | – | – | – | 31 | 0 | 16
CC(=O)N(O)CCC[C@H](NC(=O)[C@H](CCCN(O)C(C)=O)NC(=O)[C@@H](N)CCCN(O)C(C)=O)C(=O)N[C@@H](C(=O)NC1C(=O)N(OCC(=O)O)[C@H]1C)c1ccccc1 (some centres undefined) | – | – | – | – | – | – | – | – | – | – | – | – | – | – | – | 28 | 0 | 12
